Laboratory results as given in ChEMBL document CHEMBL5712898, “H3K27me1 is essential for MMP-9-dependent H3N-terminal tail proteolysis during osteoclastogenesis” (Epigenetics Chromatin, 2018).
The source made the active and inactive calls. No cut-off for these calls is given here.

Tests used:
[1] = target: Matrix metalloproteinase-9 (Homo sapiens) (UniProt P14780); assay: Inhibition of MMP-9 in M-CSF/RANKL-induced OCP cells (unknown origin) assessed as reduction in Lif mRNA expression at 10 nM cultured for 3 days with RANKL by RT-qPCR analysis; assay type: cell-based; settings: Osteoclast, time 3.0 day
Method in brief: (§1)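 OCP cells were induced for 3 days with 30 ng/ml M-CSF and 50 ng/ml RANKL, with BIX01294 (1.5 µM) and/or MMP-9 inhibitor I (10 nM) added to the medium. Nfatc1, Lif and Xpr1 transcripts were quantified by RT-qPCR as fold change. Data are given as mean ± SD.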

[2] = target: Matrix metalloproteinase-9 (Homo sapiens) (UniProt P14780); assay: Inhibition of MMP-9 in M-CSF/RANKL-induced OCP cells (unknown origin) assessed as reduction in TRAP-positive cells at 10 nM co-treated with 1.5 uM BIX01294 cultured for 0, 1, 3, and 5 days with RANKL by light microscopic analysis; assay type: cell-based; settings: Osteoclast, time 5.0 day
Method in brief: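 OCP cells were differentiated with 30 ng/ml M-CSF and 50 ng/ml RANKL, with media carrying BIX01294 (1.5 µM) and/or MMP-9 inhibitor I (10 nM). On days 0, 1, 3 and 5 cells were formaldehyde-fixed and stained for tartrate-resistant acid phosphatase with an acid phosphatase leukocyte kit. TRAP-positive cells with three or more nuclei were counted as osteoclasts under a light microscope.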

[3] = target: Matrix metalloproteinase-9 (Homo sapiens) (UniProt P14780); assay: Inhibition of MMP-9 in M-CSF/RANKL-induced OCP cells (unknown origin) assessed as reduction in accumulation of H3K27me1 in the P region of Nfatc1 gene at 10 nM cultured for 3 days with RANKL by ChIPac-qPCR analysis; assay type: cell-based; settings: Osteoclast, time 3.0 day
Method in brief: (§2)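 Cells were 3-day RANKL-induced OCP cultures (30 ng/ml M-CSF, 50 ng/ml RANKL) with inhibitor in the medium. Chromatin was fixed with […], acetylated with 20 mM acetic anhydride, and immunoprecipitated; crosslinks were reversed overnight at 65 °C. Occupancy was measured by qPCR at the Nfatc1 promoter, the Lif coding region and the Xpr1 promoter plus coding region. Data are given as mean ± SD.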

[4] = target: Matrix metalloproteinase-9 (Homo sapiens) (UniProt P14780); assay: Inhibition of MMP-9 in M-CSF/RANKL-induced OCP cells (unknown origin) assessed as reduction in accumulation of H3K27me1 in the CR region of Lif gene at 10 nM cultured for 3 days with RANKL by ChIPac-qPCR analysis; assay type: cell-based; settings: Osteoclast, time 3.0 day; method in brief: as §2
[5] = target: Matrix metalloproteinase-9 (Homo sapiens) (UniProt P14780); assay: Inhibition of MMP-9 in M-CSF/RANKL-induced OCP cells (unknown origin) assessed as reduction in Nfatc1 mRNA expression at 10 nM cultured for 3 days with RANKL by RT-qPCR analysis; assay type: cell-based; settings: Osteoclast, time 3.0 day; method in brief: as §1
[6] = target: Matrix metalloproteinase-9 (Homo sapiens) (UniProt P14780); assay: Inhibition of MMP-9 in M-CSF/RANKL-induced OCP cells (unknown origin) assessed as reduction in H3NT proteolysis at 10 nM co-treated with 1.5 uM BIX01294 cultured for 0, 1, 3, and 5 days with RANKL by Western blot analysis; assay type: cell-based; settings: Osteoclast, time 5.0 day
Method in brief: (§3)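 Osteoclast precursor cells cultured with 30 ng/ml M-CSF plus 50 ng/ml RANKL for 0, 1, 3 or 5 days, with BIX01294 (1.5 µM) and/or MMP-9 inhibitor I (10 nM) in the medium. Nuclei were isolated in HEPES pH 7.4 sucrose buffer with 0.2% Triton X-100, and chromatin was extracted in EDTA/EGTA buffer. Cleaved H3 was detected as a faster-migrating band on Western blot with H3 C-terminal antibody.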

[7] = target: Matrix metalloproteinase-9 (Homo sapiens) (UniProt P14780); assay: Inhibition of MMP-9 in M-CSF/RANKL-induced OCP cells (unknown origin) assessed as reduction in Xpr1 mRNA expression at 10 nM co-treated with BIX01294 cultured for 3 days with RANKL by RT-qPCR analysis; assay type: cell-based; settings: Osteoclast, time 3.0 day; method in brief: as §1
[8] = target: Matrix metalloproteinase-9 (Homo sapiens) (UniProt P14780); assay: Inhibition of MMP-9 in M-CSF/RANKL-induced OCP cells (unknown origin) assessed as reduction in Xpr1 mRNA expression at 10 nM cultured for 3 days with RANKL by RT-qPCR analysis; assay type: cell-based; settings: Osteoclast, time 3.0 day; method in brief: as §1
[9] = target: Matrix metalloproteinase-9 (Homo sapiens) (UniProt P14780); assay: Inhibition of MMP-9 in M-CSF/RANKL-induced OCP cells (unknown origin) assessed as reduction in accumulation of H3K27me1 in the P and CR region of Xpr1 gene at 10 nM cultured for 3 days with RANKL by ChIPac-qPCR analysis; assay type: cell-based; settings: Osteoclast, time 3.0 day; method in brief: as §2
[10] = target: Matrix metalloproteinase-9 (Homo sapiens) (UniProt P14780); assay: Inhibition of MMP-9 in M-CSF/RANKL-induced OCP cells (unknown origin) assessed as reduction in H3NT proteolysis at 10 nM cultured for 0, 1, 3, and 5 days with RANKL by Western blot analysis; assay type: cell-based; settings: Osteoclast, time 5.0 day; method in brief: as §3
[11] = target: Matrix metalloproteinase-9 (Homo sapiens) (UniProt P14780); assay: Inhibition of MMP-9 in M-CSF/RANKL-induced OCP cells (unknown origin) assessed as reduction in Lif mRNA expression at 10 nM co-treated with BIX01294 cultured for 3 days with RANKL by RT-qPCR analysis; assay type: cell-based; settings: Osteoclast, time 3.0 day; method in brief: as §1
[12] = target: Matrix metalloproteinase-9 (Homo sapiens) (UniProt P14780); assay: Inhibition of MMP-9 in M-CSF/RANKL-induced OCP cells (unknown origin) assessed as reduction in accumulation of G9a in the P region of Nfatc1 gene at 10 nM cultured for 3 days with RANKL by ChIPac-qPCR analysis; assay type: cell-based; settings: Osteoclast, time 3.0 day
[13] = target: Matrix metalloproteinase-9 (Homo sapiens) (UniProt P14780); assay: Inhibition of MMP-9 in M-CSF/RANKL-induced OCP cells (unknown origin) assessed as reduction in accumulation of G9a in the CR region of Lif gene at 10 nM cultured for 3 days with RANKL by ChIPac-qPCR analysis; assay type: cell-based; settings: Osteoclast, time 3.0 day
[14] = target: Matrix metalloproteinase-9 (Homo sapiens) (UniProt P14780); assay: Inhibition of MMP-9 in M-CSF/RANKL-induced OCP cells (unknown origin) assessed as reduction in accumulation of G9a in the P and CR region of Xpr1 gene at 10 nM cultured for 3 days with RANKL by ChIPac-qPCR analysis; assay type: cell-based; settings: Osteoclast, time 3.0 day
[15] = target: Matrix metalloproteinase-9 (Homo sapiens) (UniProt P14780); assay: Inhibition of MMP-9 in M-CSF/RANKL-induced OCP cells (unknown origin) assessed as reduction in Nfatc1 mRNA expression at 10 nM co-treated with BIX01294 cultured for 3 days with RANKL by RT-qPCR analysis; assay type: cell-based; settings: Osteoclast, time 3.0 day; method in brief: as §1
Osteoclast [16] = assay: Inhibition of EZH1/2 in M-CSF/RANKL-induced OCP cells (unknown origin) assessed as reduction in H3K27me2 level at 2 uM cultured for 0, 1, 3, and 5 days with RANKL by Western blot analysis; settings: Homo sapiens, time 5.0 day
Osteoclast [17] = assay: Inhibition of EZH1/2 in M-CSF/RANKL-induced OCP cells (unknown origin) assessed as reduction in H3K27me3 level at 2 uM cultured for 0, 1, 3, and 5 days with RANKL by Western blot analysis; settings: Homo sapiens, time 5.0 day
Osteoclast [18] = assay: Inhibition of EZH1/2 in M-CSF/RANKL-induced OCP cells (unknown origin) assessed as reduction in H3NT proteolysis at 2 uM cultured for 0, 1, 3, and 5 days with RANKL by Western blot analysis; settings: Homo sapiens, time 5.0 day

Sequence of Matrix metalloproteinase-9 (Homo sapiens) (P14780 whole entry): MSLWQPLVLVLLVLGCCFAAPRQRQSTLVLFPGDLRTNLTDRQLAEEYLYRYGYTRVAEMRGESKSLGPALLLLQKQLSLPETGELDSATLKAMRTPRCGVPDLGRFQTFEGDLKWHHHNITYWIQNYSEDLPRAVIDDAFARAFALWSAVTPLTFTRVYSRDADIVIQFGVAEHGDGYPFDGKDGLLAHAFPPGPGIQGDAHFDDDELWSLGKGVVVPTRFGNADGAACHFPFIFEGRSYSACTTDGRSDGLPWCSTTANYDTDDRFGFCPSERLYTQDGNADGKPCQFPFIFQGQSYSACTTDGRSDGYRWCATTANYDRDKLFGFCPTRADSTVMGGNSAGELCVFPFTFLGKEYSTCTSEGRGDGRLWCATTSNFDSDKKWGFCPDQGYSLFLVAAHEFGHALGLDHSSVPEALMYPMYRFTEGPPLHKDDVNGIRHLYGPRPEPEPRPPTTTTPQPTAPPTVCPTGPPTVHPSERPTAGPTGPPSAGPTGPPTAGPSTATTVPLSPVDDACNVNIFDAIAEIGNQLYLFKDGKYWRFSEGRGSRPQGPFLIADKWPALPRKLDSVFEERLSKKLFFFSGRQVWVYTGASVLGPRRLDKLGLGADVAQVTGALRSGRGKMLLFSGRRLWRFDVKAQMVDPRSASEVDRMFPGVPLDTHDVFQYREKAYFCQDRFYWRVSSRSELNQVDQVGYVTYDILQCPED

| inhibition [1] | inhibition [2] | inhibition [3] | inhibition [4] | inhibition [5] | inhibition [6] | inhibition [7] | inhibition [8] | inhibition [9] | inhibition [10] | inhibition [11] | inhibition [12] | inhibition [13] | inhibition [14] | inhibition [15] | Compound | inhibition (Osteoclast [16]) | inhibition (Osteoclast [17]) | inhibition (Osteoclast [18]) |
| --- | --- | --- | --- | --- | --- | --- | --- | --- | --- | --- | --- | --- | --- | --- | --- | --- | --- | --- |
| Active | Active | inactive | inactive | Active | Active | Active | Active | inactive | Active | Active | inactive | inactive | inactive | Active | CCN(CC)Cc1cc(C)c(N(Cc2ccccc2)S(=O)(=O)c2ccc(OC)cc2)c(C(=O)NO)c1 | – | – | – |
| – | – | – | – | – | – | – | – | – | – | – | – | – | – | – | CCCc1cc(C)[nH]c(=O)c1CNC(=O)c1cc(-c2ccc(N3CCN(C(C)C)CC3)nc2)cc2c1cnn2C(C)C | Active | Active | inactive |
